From ChEMBL document CHEMBL1126671 (J Med Chem, 1993) come the findings set out here.

The term IC50 denotes the concentration needed to halve the response being measured. High values mean lower potency, low ones higher potency.

Test [1] deals with Protein kinase C, PKC; classical (Rattus norvegicus, UniProt P05696+P68403+P63319). The test is described as follows: Inhibition of protein kinase C was evaluated as Inhibitory concentration. In kind it is protein assay. Put shortly: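 Rat brain PKC; procedure as in earlier work; triplicate points per assay; IC50 is the mean of at least two independent assays.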
The nature of test [2]: Inhibition of protein kinase A was evaluated as Inhibitory concentration. In short, it runs like this:
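PKA from bovine heart; procedure as in earlier work; triplicate points per assay; IC50 is the mean of at least two independent assays.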

Test [3] can be described thus: Inhibition of rat liver casein kinase II.
The next test concerns the target Protein kinase C (PKC). Kind of test: Inhibition of protein kinase C (PKC) of rat brain.
A short description of test [4]: Inhibition of human platelet protein kinase C (PKC).
The species named for a further test is Homo sapiens. Kind of test: Inhibition of TPA-stimulated 47-kDa protein phosphorylation in platelets. In kind it is functional. In short, it runs like this:
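Procedure as in earlier work; TPA-stimulated 47-kDa protein phosphorylation in platelets; triplicate points per assay; IC50 is the mean of at least three independent assays.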

Test [5] in a line: Antagonistic effect on allogenic mixed lymphocyte reaction. In kind it is functional. In short, it runs like this: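 Allogeneic mixed lymphocyte reaction run by a published method; triplicate points per assay; IC50 is the mean of at least three independent assays.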
Test [6] concerns the target Proto-oncogene tyrosine-protein kinase Src (Homo sapiens, UniProt P12931). Kind of test: Inhibition of human p60 c-src. In short, it runs like this:
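Human p60c-src (20 units) with angiotensin II substrate (60 µg), 10 µM [γ-32P]ATP, 10 mM MgCl2, in 50 mM HEPES, 0.1 mM EDTA, 0.015% Brij 35, pH 7.5; final DMSO 10%. Incubated 60 min at 30 °C, stopped with 40 mM EDTA. Aliquots spotted on phosphocellulose paper, washed with orthophosphoric acid, counted by liquid scintillation.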

The target in test [7] is cAMP-dependent protein kinase (PKA) (Homo sapiens, UniProt P22694+P17612+P22612). Kind of test: Inhibition of human neutrophil protein kinase A (PKA). The test is classed as protein assay.
Test [8] concerns the target Tyrosine-protein kinase Lck (Homo sapiens, UniProt P06239). Kind of test: Inhibition of human p56 lck.
The nature of test [9]: (§1) Inhibition of rabbit muscle phosphorylase kinase (PhK). On the set-up: species or system Oryctolagus cuniculus.
Test [10] is described as follows: Inhibition of human neutrophil protein kinase C (PKC).
Test [11] can be described thus: as §1. Details: species or system Oryctolagus cuniculus. Put shortly: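 Rabbit muscle phosphorylase kinase; procedure as in earlier work; triplicate points per assay; IC50 is the mean of at least two independent assays.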
This is another data set of the same source.

The target in test [12] is Protein kinase C, PKC; classical/novel. Kind of test: Antagonistic effect on TPA-stimulated CD3 down-regulation in T-cells. The test is classed as functional. Put shortly:
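Procedure as in earlier work; TPA-stimulated CD3 down-regulation in T-cells; triplicate points per assay; IC50 is the mean of at least two independent assays.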

Chain of Proto-oncogene tyrosine-protein kinase Src (P12931 2-536 limits assumed): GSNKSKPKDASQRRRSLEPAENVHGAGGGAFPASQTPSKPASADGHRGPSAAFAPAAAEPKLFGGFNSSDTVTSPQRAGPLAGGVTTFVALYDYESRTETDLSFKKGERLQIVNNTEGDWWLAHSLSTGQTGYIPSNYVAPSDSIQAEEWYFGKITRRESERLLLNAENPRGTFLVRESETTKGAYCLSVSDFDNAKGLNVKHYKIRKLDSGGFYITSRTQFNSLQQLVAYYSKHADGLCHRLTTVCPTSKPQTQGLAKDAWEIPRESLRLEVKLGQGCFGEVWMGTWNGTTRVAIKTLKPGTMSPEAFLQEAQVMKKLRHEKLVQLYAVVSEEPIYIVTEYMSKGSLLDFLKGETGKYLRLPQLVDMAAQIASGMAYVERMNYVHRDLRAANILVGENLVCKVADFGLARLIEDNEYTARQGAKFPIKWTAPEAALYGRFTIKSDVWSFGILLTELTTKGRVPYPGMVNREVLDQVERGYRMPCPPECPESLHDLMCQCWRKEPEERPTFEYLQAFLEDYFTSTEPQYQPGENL
Chain of Tyrosine-protein kinase Lck (P06239 whole entry): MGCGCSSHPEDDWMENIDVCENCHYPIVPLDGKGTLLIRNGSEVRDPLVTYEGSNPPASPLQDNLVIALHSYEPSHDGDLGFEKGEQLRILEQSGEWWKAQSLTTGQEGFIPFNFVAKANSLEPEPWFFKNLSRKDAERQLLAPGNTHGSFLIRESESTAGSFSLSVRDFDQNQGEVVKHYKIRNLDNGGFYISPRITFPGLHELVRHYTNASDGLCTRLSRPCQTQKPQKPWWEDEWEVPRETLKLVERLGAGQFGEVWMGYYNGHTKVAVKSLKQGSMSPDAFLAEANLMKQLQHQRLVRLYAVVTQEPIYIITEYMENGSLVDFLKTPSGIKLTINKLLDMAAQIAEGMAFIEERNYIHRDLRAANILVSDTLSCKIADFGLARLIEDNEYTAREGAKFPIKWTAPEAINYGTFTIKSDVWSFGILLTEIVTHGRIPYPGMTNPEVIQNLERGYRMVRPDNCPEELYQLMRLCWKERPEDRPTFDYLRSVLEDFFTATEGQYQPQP

As to `Cn1cc(C2=C(c3c4n(c5ccccc35)CCNC4)C(=O)NC2=O)c2ccccc21`, the IC50 in test [1] was determined as 540 nM; in test [2], 3200 nM.

With `CNCC1CCn2c(c(C3=C(c4cn(C)c5ccccc45)C(=O)NC3=O)c3ccccc32)C1.Cl` (stereo not drawn), the results for the IC50 in test [1] and in test [2] were 9.8 nM and 4800 nM, respectively.

Take `CN(C)CC1CCn2c(c(C3=C(c4cn(C)c5ccccc45)C(=O)NC3=O)c3ccccc32)C1.Cl` (stereo not drawn): the IC50 is greater than 100000 nM in test [3]; 42 nM against Protein kinase C (PKC); 42 nM in [1]; 45 nM in test [4]; 8600 nM in test [2]; 950 nM in the test filed under Homo sapiens. Further, the IC50 was 540 nM in test [5]; greater than 100000 nM in [6]; 5900 nM in test [7]; greater than 100000 nM in test [8]; 1100 nM in test [9]; 32 nM in [10].

Take `Cl.Cn1cc(C2=C(c3c4n(c5ccccc35)CC(CCN)CC4)C(=O)NC2=O)c2ccccc21` (stereo not drawn): the IC50 in test [1] is 23 nM; in test [2] it was 4500 nM.

Turning to `Cn1cc(C2=C(c3cn(CCCN)c4ccccc34)C(=O)NC2=O)c2ccccc21`, in test [1], the IC50 came out at 75 nM. That is a double-digit nanomolar value.

In the case of `Cn1cc(C2=C(c3c4n(c5ccccc35)CC(CN)C4)C(=O)NC2=O)c2ccccc21` (stereo not drawn), the IC50 in [1] amounted to 14 nM; in test [2] it was 3900 nM.

As for `Cn1cc(C2=C(c3c4n(c5ccccc35)CCC(CCN)C4)C(=O)NC2=O)c2ccccc21` (stereo not drawn), the 50% inhibitory concentration (IC50) was found to be 47 nM in [1] and 24000 nM in test [2].

For `Cn1cc(C2=C(c3c4n(c5ccccc35)CC[C@H](CN)C4)C(=O)NC2=O)c2ccccc21`, the values for the IC50 in [1] and in test [2] were 4.1 nM and 12100 nM, respectively.

For the compound `Cn1cc(C2=C(c3c4n(c5ccccc35)CCC4)C(=O)NC2=O)c2ccccc21`, the figures for the half-maximal inhibitory concentration (IC50) in [1] and in test [2] were 210 nM and 68000 nM, respectively.

Regarding `Cn1cc(C2=C(c3c4n(c5ccccc35)CCCCC4)C(=O)NC2=O)c2ccccc21`, the IC50 in [1] was 450 nM; in test [2], greater than 100000 nM.

For the compound `Cn1cc(C2=C(c3c4n(c5ccccc35)CC[C@@H](CN)C4)C(=O)NC2=O)c2ccccc21`, the IC50 amounted to 10 nM in test [1] and 900 nM in [2].

Regarding `Cn1cc(C2=C(c3c4n(c5ccccc35)CCC(C[N+](C)(C)C)C4)C(=O)NC2=O)c2ccccc21` (stereo not drawn), the IC50 in [1] is 49 nM; in test [2] it was 92500 nM.

`Cn1cc(C2=C(c3c4n(c5ccccc35)CCC(CN)CC4)C(=O)NC2=O)c2ccccc21` (stereo not drawn): the IC50 in test [1] was 16.5 nM; in test [2], 2600 nM.

For `Cn1cc(C2=C(c3c4n(c5ccccc35)CC(N)CC4)C(=O)NC2=O)c2ccccc21` (stereo not drawn), the IC50 in test [1] is 135 nM; in test [2], 4100 nM.

In the case of `Cn1cc(C2=C(c3c4n(c5ccccc35)CCC(N)C4)C(=O)NC2=O)c2ccccc21` (stereo not drawn), the results for the IC50 in test [1] and in test [2] were 110 nM and 3300 nM, respectively.

Take `Cn1cc(C2=C(c3c4n(c5ccccc35)CCC(CN)C4)C(=O)NC2=O)c2ccccc21` (stereo not drawn): the IC50 in [3] was greater than 100000 nM; at Protein kinase C (PKC) it was 7.6 nM; in [11], 1300 nM; in test [12], 600 nM; in [1], 7.6 nM; in test [4] it was 12 nM. Also, the IC50 is 2800 nM in test [2]; 460 nM in the test listed under Homo sapiens; 470 nM in [5]; greater than 100000 nM in [6]; 1200 nM in [7]; greater than 100000 nM in test [8]. Half-maximal inhibition in test [10] (IC50) was put at 4.8 nM.

In the case of `Cn1cc(C2=C(c3c4n(c5ccccc35)CCCC4)C(=O)NC2=O)c2ccccc21`, the IC50 came to 155 nM in test [1] and 23000 nM in test [2].

Turning to `Cn1cc(C2=C(c3c4n(c5ccccc35)CCCC(CN)C4)C(=O)NC2=O)c2ccccc21` (stereo not drawn), the IC50 in test [1] stood at 272 nM; in test [2], 34000 nM.

As to `Cn1cc(C2=C(c3c4n(c5ccccc35)CCC(N)CC4)C(=O)NC2=O)c2ccccc21` (stereo not drawn), the IC50 in test [1] is 100 nM; in test [2] it was 2400 nM.

Take `Cn1cc(C2=C(c3c4n(c5ccccc35)CC(CN)CCC4)C(=O)NC2=O)c2ccccc21` (stereo not drawn): the values for the IC50 in [1] and in test [2] were 400 nM and 12800 nM, respectively.

With `Cn1cc(C2=C(c3c4n(c5ccccc35)CC(CN)CC4)C(=O)NC2=O)c2ccccc21` (stereo not drawn), the figures for the IC50 in test [1] and in test [2] were 15 nM and 1100 nM, respectively.

`CN[C@@H]1C[C@H]2O[C@@](C)([C@@H]1OC)n1c3ccccc3c3c4c(c5c6ccccc6n2c5c31)C(=O)NC4` [STAUROSPORINE] showed an IC50 in test [10] of 2.5 nM.
